Results published in ChEMBL document CHEMBL5532647, “Design, synthesis, ADME and biological evaluation of benzylpiperidine and benzylpiperazine derivatives as novel reversible monoacylglycerol lipase (MAGL) inhibitors” (Eur J Med Chem, 2024).
Values after ≈ are worked out from the molar mass of the structure shown. Active and inactive are the calls of the source. The rule behind the calls is not given here.

Experiments:
Monoglyceride lipase = target: T1, Monoglyceride lipase (Homo sapiens, UniProt Q99685); experiment: Inhibition of human recombinant MAGL using 4-nitrophenylacetate as substrate incubated for 30 mins by microplate reader analysis
T1 sequence (Q99685 whole entry): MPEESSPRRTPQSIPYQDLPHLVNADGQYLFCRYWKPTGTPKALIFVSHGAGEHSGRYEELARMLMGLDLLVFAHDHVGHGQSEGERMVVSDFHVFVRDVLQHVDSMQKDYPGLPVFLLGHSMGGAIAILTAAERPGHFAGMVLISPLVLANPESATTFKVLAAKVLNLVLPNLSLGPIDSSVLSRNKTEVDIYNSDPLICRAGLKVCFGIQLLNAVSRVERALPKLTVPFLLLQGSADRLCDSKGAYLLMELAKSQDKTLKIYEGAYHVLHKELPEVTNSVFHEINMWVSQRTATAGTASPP

[1] = target: T2, Monoacylglycerol lipase ABHD6 (Mus musculus) (UniProt Q8R2Y0); experiment: Displacement of TAMRA-FP from mouse brain ABHD6 at 10 uM incubated with compound for 5 mins followed by ABPP assay; format: tissue-based
T2 sequence (whole entry): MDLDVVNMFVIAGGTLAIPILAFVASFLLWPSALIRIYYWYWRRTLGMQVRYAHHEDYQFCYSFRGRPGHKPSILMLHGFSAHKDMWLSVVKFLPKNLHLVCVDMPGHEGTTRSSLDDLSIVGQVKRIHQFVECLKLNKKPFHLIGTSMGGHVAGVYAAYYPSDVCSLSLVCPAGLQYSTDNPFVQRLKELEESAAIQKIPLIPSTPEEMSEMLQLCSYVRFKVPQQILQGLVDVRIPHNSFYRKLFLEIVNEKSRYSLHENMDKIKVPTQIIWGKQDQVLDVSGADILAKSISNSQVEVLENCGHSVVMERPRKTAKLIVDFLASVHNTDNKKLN
How it was run: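 Mouse brain membranes (2 mg/mL final, in PBS) preincubated 25 min at 25 °C with test compound (10 μM final) or DMSO vehicle. Controls: JZL-184, URB597 4 μM, WWL70 10 μM, THL, MAFP 5 μM. TAMRA-FP 125 nM final added for 5 min at 25 °C. Reaction stopped with Laemmli buffer, 3 min at 25 °C then 10 min at 90 °C. Separation by 10% SDS-PAGE, fluorescence scanning, three independent experiments.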

[2] = Metabolic stability in human liver microsome in presence of NADPH-regenerating system by UV/LC-MS analysis; format: ADME; conditions: microsomes
How it was run: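 Compound incubated 1 h at 37 °C with human liver microsomes (0.2 mg/mL) and an NADPH-regenerating system (NADPH 0.2 mM, NADP+ 1 mM, glucose-6-phosphate 4 mM, G6PDH 4 unit/mL, MgCl2 48 mM) in 25 mM phosphate buffer pH 7.4. Quenched with acetonitrile, then centrifuged. Parent and metabolites measured by UV/LC-MS. Percent unmetabolized obtained against reference solutions; three independent experiments.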

[3] = Permeability of the compound assessed as membrane retention rate by PAMPA method; format: ADME
How it was run: (§1)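 Donor solution made from 1 mM DMSO stock diluted in 25 mM phosphate buffer pH 7.4 to 500 μM final. Filter coated with 1% (w/v) phosphatidylcholine in dodecane. Acceptor was 1:1 v/v DMSO/phosphate buffer. Sandwich incubated 5 h at room temperature. Compound in donor and acceptor wells quantified by UV/LC-MS.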

[4] = Stability in human plasma measured after 24 hrs by UV/LC-MS analysis; format: ADME, cell-free; conditions: read-out: Stability
How it was run: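 Compound (2 mM) incubated at 37 °C in pooled human plasma (55.7 mg protein/mL) with HEPES 25 mM, NaCl 140 mM, pH 7.4. Samples taken at 0–24 h and precipitated with cold acetonitrile. After centrifugation, supernatant analysed by UV/LC-MS. Three independent experiments.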

[5] = Thermodynamic aqueous solubility of the compound by LC-MS/MS analysis; format: physicochemical; conditions: read-out: Therm_solubility
How it was run: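 Solid compound (1 mg) shaken overnight in 1 mL distilled water at room temperature. Suspension passed through a 0.45 μm nylon filter. Dissolved compound quantified in triplicate by UV/LC-MS or LC-MS/MS against a calibration curve of compound in methanol.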

[6] = Apparent permeability of the compound by PAMPA method; format: ADME; how it was run: as §1
[7] = target: T3, Monoglyceride lipase (Mus musculus) (UniProt O35678); experiment: Displacement of TAMRA-FP from mouse brain MAGL at 1 uM incubated with compound for 5 mins followed by ABPP assay; format: tissue-based
T3 sequence (whole entry): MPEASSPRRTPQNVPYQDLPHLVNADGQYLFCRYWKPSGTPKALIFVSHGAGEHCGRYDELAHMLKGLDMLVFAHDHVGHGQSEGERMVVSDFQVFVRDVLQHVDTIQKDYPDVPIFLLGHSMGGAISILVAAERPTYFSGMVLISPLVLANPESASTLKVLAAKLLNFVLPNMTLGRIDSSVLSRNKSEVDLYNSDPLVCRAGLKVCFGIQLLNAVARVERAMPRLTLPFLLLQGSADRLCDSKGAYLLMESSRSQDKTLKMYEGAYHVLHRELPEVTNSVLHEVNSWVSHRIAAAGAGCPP

O=C(c1cccc(O)c1)N1CCC(Cc2cc(Sc3cc(C(F)(F)F)ccn3)ccc2O)CC1
IC50 (Monoglyceride lipase): 20.8 nM

O=C(c1cccc(O)c1)N1CCC(Cc2cccc(Sc3cccc(C(F)(F)F)n3)c2)CC1
IC50 (Monoglyceride lipase): 13.2 nM

O=C(c1cccc(O)c1)N1CCC(Cc2cc(Sc3cc(C(F)(F)F)ccn3)ccc2F)CC1
IC50 (Monoglyceride lipase): 22.5 nM

O=C(c1cccc(O)c1)N1CCC(Cc2ccc(O)c(Sc3cc(C(F)(F)F)ccn3)c2)CC1
IC50 (Monoglyceride lipase): 61.2 nM

O=C(c1cc(O)ccc1Sc1ccccc1)N1CCC(Cc2cccc(Sc3cc(C(F)(F)F)ccn3)c2)CC1
IC50 (Monoglyceride lipase): 32.3 nM

CN(Cc1cccc(-c2ccncc2)c1)C(=O)Oc1ccc(-c2ccc(C(N)=O)cc2)cc1
Activity [1]: Active

COc1ccc(Sc2cc(C(F)(F)F)ccn2)cc1CC1CCN(C(=O)c2cccc(O)c2)CC1
IC50 (Monoglyceride lipase): 49.1 nM

O=C(Nc1cc(O)cc(C(=O)N2CCC(Cc3cccc(Sc4cc(C(F)(F)F)ccn4)c3)CC2)c1)c1ccccc1
IC50 (Monoglyceride lipase): 149 nM

COc1ccc(CC2CCN(C(=O)c3cccc(O)c3)CC2)cc1Sc1cc(C(F)(F)F)ccn1
IC50 (Monoglyceride lipase): 14.4 nM

O=C(c1cccc(O)c1)N1CCC(Cc2cccc(Sc3ccc(C(F)(F)F)cn3)c2)CC1
IC50 (Monoglyceride lipase): 40.4 nM

O=C(Nc1ccc(O)cc1C(=O)N1CCC(Cc2cccc(Sc3cc(C(F)(F)F)ccn3)c2)CC1)c1ccccc1
IC50 (Monoglyceride lipase): 112 nM

O=C(c1ccc(Sc2cccc(C(F)(F)F)c2)cc1)C1CCN(C(=O)c2cc(O)ccc2F)CC1
Stability [2]: 90.71% | R% [3]: 47% | remaining at 24 h [4]: > 99% | solubility thermodynamic [5]: 0.129 ng/mL (≈ 0.256 nM) | Papp [6]: 1.83 ×10⁻⁶ cm/s

O=C(c1cccc(O)c1)N1CCC(Cc2cccc(Sc3ncccc3C(F)(F)F)c2)CC1
IC50 (Monoglyceride lipase): 7.1 nM

O=C(Oc1ccc([N+](=O)[O-])cc1)N1CCC(C(O)(c2ccc3c(c2)OCO3)c2ccc3c(c2)OCO3)CC1
Activity [7]: Active

O=C(c1cc(O)cc(Sc2ccccc2)c1)N1CCC(Cc2cccc(Sc3cc(C(F)(F)F)ccn3)c2)CC1
IC50 (Monoglyceride lipase): 44.8 nM

O=C(Nc1ccc(C(=O)N2CCC(Cc3cccc(Sc4cc(C(F)(F)F)ccn4)c3)CC2)cc1O)c1ccccc1
IC50 (Monoglyceride lipase): > 1000 nM

O=C(c1ccc(Sc2ccccc2)c(O)c1)N1CCC(Cc2cccc(Sc3cc(C(F)(F)F)ccn3)c2)CC1
IC50 (Monoglyceride lipase): 242 nM
